This is a sample that favours compounds with a hit; in the whole collection about 2.7% have one here.
E-sel inducer – induces E-selectin expression in human endothelial cells; P16581; HUVEC E-selectin immunofluorescence imaging; normalized: neutral wells 0, TNF-alpha wells 100; activation, % at 7.58 µM; actives 0.37% (n = 260,000);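 active = mean E-selectin-positive cell signal at least 10% of the positive control, reached in at least 60% of replicates, without over 20% cell loss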
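System: HUVEC, human umbilical vein endothelial cells; quantity: 3,000 cells/well; buffer or medium: EGM-2 medium, gelatin-coated wells; dosing: single-point compound dose; detection: immunofluorescence imaging; evaluation: % PE-positive cells; benchmarks: TNF-alpha, DMSO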
CFTR F508del cor – CFTR F508del correction in bronchial cells; AID 720511; actives 0.36% (n = 350,000); CFBE cells, YFP halide quenching; stimulated with forskolin plus potentiator P3; % fluorescence drop versus neutral controls; activity (quench increase), % at 7.58 µM;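 active = mean added fluorescence quench of at least 8% versus neutral control, with both replicates also reaching 8%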;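 note: cells transiently co-express mutant CFTR-F508del with the halide-sensitive YFP; corrector assay measuring rescue of mutant channel to the surface after 24 h compound exposure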
FGF22 binding – FGF22 (human) thermal shift binding; AID 651658; Q9HCT0; activity (Tm shift, normalised), % at 9.99 µM; actives 1.5% (n = 340,000); recombinant FGF22 thermal shift, SYPRO orange fluorescence; percent of sucrose octasulfate shift, DMSO zero;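 active = mean Tm shift, scaled 0 neutral to 100 positive control, at about 1.3% or above, every replicate too, limit read from the data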
Target sequence (Q9HCT0 whole entry, looked up): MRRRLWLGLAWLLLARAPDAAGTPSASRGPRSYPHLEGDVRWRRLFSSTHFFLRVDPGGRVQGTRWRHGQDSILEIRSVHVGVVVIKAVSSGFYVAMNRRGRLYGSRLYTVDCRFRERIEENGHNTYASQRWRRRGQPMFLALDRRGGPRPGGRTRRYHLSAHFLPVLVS
HIV Env fusion – blocks HIV Env-driven cell-cell fusion; HeLa-JRFL Env/CEM21 cell fusion, luciferase; inhibition, % at 12.3 µM; actives 1.1% (n = 360,000); AID 651610;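 active = mean replicate inhibition score of at least 50 and every replicate individually at or above 50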;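 note: 0% = plate neutral controls and 100% = maraviroc near 300 nM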
S100A4 MyoIIA – blocks human S100A4 binding to myosin IIA peptide; actives 0.14% (n = 360,000); inhibition, % at 10.7 µM; S100A4/TAMRA-MyoIIA peptide fluorescence polarization;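 active = mean inhibition of at least 70% across replicates, with every replicate also reaching that level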
Target sequence (P26447 whole entry, looked up): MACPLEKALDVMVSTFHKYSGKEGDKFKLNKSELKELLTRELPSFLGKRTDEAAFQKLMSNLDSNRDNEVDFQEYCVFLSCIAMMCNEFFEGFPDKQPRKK
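Test system – S100A4 monomer (human) · Compound – single-point compound testing · Schedule – 5 min incubation before reading · Probe or stimulus – TAMRA-labelled myosin IIA heavy-chain peptide probe, 5 nM · Benchmarks – neutral control DMSO, positive control TFP · Medium – Calcium-containing HEPES buffer, pH 7.2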
* hit, by the source's call; . = no result given; [ ] = another dose, or the depositor's remark.

SMILES	E-sel inducer	CFTR F508del cor	FGF22 binding	HIV Env fusion	S100A4 MyoIIA
O=C(C[C@H]1C[C@H](C(=O)N2CCCCC2)[C@@]2(CCc3ccccc3)c3[nH]c4ccc(Cl)cc4c3CCN2C1=O)NCc1cccc(C(F)(F)F)c1	0	0	34*	34	0
C[C@@H]1CN([C@H](C)CO)S(=O)(=O)c2ccc(C3=CCCCC3)cc2O[C@H]1CN(C)Cc1ccccn1	0	7	0	11[16.7 µM]	-25
Cc1c(C(=O)NN)nn(-c2ccc(F)cc2)c(=O)c1C#N	1	-4	0	-1	0
O=C(NC1CCCCC1)C(c1ccccc1)n1c(=O)c(-c2cc3ccccc3[nH]2)nc2ccccc21 (stereo not given)	0	1	35*	28	0
C[C@H]1CN([C@@H](C)CO)C(=O)c2cccc(N(C)C)c2O[C@@H]1CN(C)S(=O)(=O)c1cccs1	0	4	0	-5[16.7 µM]	-6
CC(c1ccon1)N(C)Cc1cn[nH]c1-c1ccc(-c2ccccc2)cc1 (stereo not given)	.	-4	0	-11	-4
CCCc1nc2c(=O)n(C)c(=O)nc-2n(C)n1	-3	-8	0	69*	12
CC(=NNC(=O)c1ccncc1)c1ccccc1Cl	0	-2	0	10	-4
COc1cccc(NC(=O)Nc2ccc3c(c2)OC[C@H](C)NC[C@H](C)[C@@H](OC)CN(C)C3=O)c1	0	-1	0	.	-5
N/C(=N/O)c1ccccc1N1CCC(Cc2ccccc2)CC1	.	1	44*	26	-1
CC(C)(C)c1ccc(OCCCC(=O)Nc2ccc(S(N)(=O)=O)cc2)cc1	.	1	44*	5	-7
COc1ccc(C(C(=O)NC(C)(C)C)N(C[C@H]2CC[C@@H]([C@@H]3CC[C@H](CO)O3)O2)C(=O)c2ccccc2)cc1 (stereo not given in full)	0	0	0	62*	-4
CN(C)CCCNC(=O)C[C@@H]1CC[C@@H]2[C@H](COC[C@H](O)CN2S(=O)(=O)c2ccc(Cl)cc2)O1	0	4	0	-5[16.7 µM]	-7
C[C@H]1CN([C@@H](C)CO)C(=O)Cc2cc(NC(=O)Cc3ccccc3)ccc2O[C@@H]1CN(C)Cc1ccncc1	7	-3	0	.	1
CNC[C@@H]1Oc2ncc(-c3ccc(OC)cc3)cc2C(=O)N([C@H](C)CO)C[C@H]1C	-2	1	.	5[16.7 µM]	.
Cc1ccc(NC(=O)CSCC(=O)Nc2ccc(S(=O)(=O)N3CCOCC3)cc2)cc1	0	1	0	-11	-1
C[C@H]1CN([C@@H](C)CO)C(=O)Cc2cc(NS(=O)(=O)c3ccc(Cl)cc3)ccc2O[C@H]1CN(C)S(=O)(=O)c1ccc(F)cc1	0	1	0	15[16.7 µM]	8
COc1ccc(NC(=O)c2cccc(S(=O)(=O)N3CCN(C)CC3)c2)c(OC)c1	0	0	.	24	5
COc1ccc(NC(=O)c2ccc(OCC3CCCO3)cc2)cc1Cl (stereo not given)	-1	-1	0	-39	2
O=C(Cc1cccnc1)N1CC(=O)N2[C@H](C1)[C@@H](c1ccc(C#CC3CC3)cc1)[C@@H]2CO	0	4	.	.	-16
C[C@@H]1CN([C@H](C)CO)C(=O)c2cc(/C=C/c3ccccc3)cnc2O[C@@H]1CN(C)S(=O)(=O)c1cccs1	0	-2	0	12[16.7 µM]	-2
CCC(=O)N(C)C[C@H]1Oc2ncc(-c3ccc(C#N)cc3)cc2C(=O)N([C@H](C)CO)C[C@H]1C	0	1	0	-15[16.7 µM]	-4
CCOC(=O)c1c(-c2ccc(OC)cc2)csc1/N=C/N(C)C	0	.	0	29	-3
C[C@@H]1CCCCO[C@H](CN(C)Cc2ccc(C(=O)O)cc2)[C@H](C)CN([C@H](C)CO)C(=O)c2cc(NC(=O)CCCN(C)C)ccc2O1	0	0	0	-3[16.7 µM]	15
O=C(CSc1nc2ccccc2c(=O)n1-c1ccc(SC(F)F)cc1)Nc1ccc(N2CCOCC2)cc1	.	3	43*	-8	23
SMILES	E-sel inducer	CFTR F508del cor	FGF22 binding	HIV Env fusion	S100A4 MyoIIA
CSc1ccc(CN(C)C(=O)c2cccc(S(=O)(=O)N3CCN(Cc4ccccc4)CC3)c2)cc1	.	-5	0	69*	0
O=C(Nc1ccccc1)C1Cc2c(-c3ccccc3Oc3ccccc3)ccnc2O1 (stereo not given)	0	-2	0	11	2
CN1CCn2cnc(C(=O)N[C@@H](Cc3ccccc3)C(=O)OC(C)(C)C)c2C1=O	0	0	44*	5	7
Cc1cccc(C)c1NC(=O)C(c1ccc(C#N)cc1)n1c(=O)c(-c2cc3ccccc3[nH]2)nc2ccccc21 (stereo not given)	1	3	0	75*	-1
CC(C)NC(=O)Nc1ccc2c(c1)CC(=O)N([C@H](C)CO)C[C@H](C)[C@H](CN(C)S(=O)(=O)c1cccs1)O2	0	1	0	60*[16.7 µM]	5
C[C@H]1CN([C@@H](C)CO)C(=O)c2cc(NC(=O)Nc3ccccc3)ccc2O[C@@H]1CN(C)Cc1ccc(C(=O)O)cc1	0	0	0	.	1
CCS(=O)(=O)N(C)C[C@@H]1N[C@H](CO)[C@@H]1c1ccc(C#CC2CCCC2)cc1	0	1	.	.	-19
CCC(=O)NNC(=O)CCC(=O)Nc1ccc(C)cc1C	0	4	43*	2	0
C[C@@H]1CN([C@@H](C)CO)C(=O)c2cccc(NC(=O)c3cnccn3)c2O[C@@H]1CN(C)CC1CCCCC1	0	-1	0	-16[16.7 µM]	-12
O=C(c1cccnc1)N1N=C(C2CC2)CC1(O)C(F)(F)F (stereo not given)	.	-1	44*	2	-1
COc1ccc(C(CCNCc2ccc(N(C)C)cc2)C(C)C)cc1 (stereo not given)	0	2	0	65*	-2
N/C(=N\OC(=O)c1ccc2ccccc2c1)c1ccccn1	.	-3	45*	8	-3
CN(C)c1ccc(C=c2c3ccccc3n3c2cc(-c2ccccc2)[n+]3C)cc1	140*	-9	-1	-36	34
O=C(NCCSCc1ccccc1)c1ccc(C2SCC(=O)N2Cc2ccccc2)cc1 (stereo not given)	.	.	.	64*	.
C[C@H](C(=O)N(C)C[C@@H]1OCc2ccccc2-c2ccccc2C(=O)N([C@H](C)CO)C[C@@H]1C)c1ccccc1	0	-1	.	57*[16.7 µM]	.
Cn1cc(CCNC(=O)CC2C(=O)NCCN2Cc2cccc(Oc3ccccc3)c2)cn1 (stereo not given)	.	-1	44*	7	-4
CSc1cccc(N2CC(C(=O)Nc3cccc(S(=O)(=O)N4CCCC4)c3)CC2=O)c1 (stereo not given)	.	-6	0	116*	-2
C[C@@H]1CN([C@@H](C)CO)C(=O)c2cc(/C=C/c3ccccc3)cnc2O[C@H]1CN(C)S(=O)(=O)c1cccs1	0	-1	0	15[16.7 µM]	94*
C[C@@H]1CN([C@H](C)CO)C(=O)CCCn2cc(nn2)CO[C@H]1CN(C)S(=O)(=O)c1ccc(Oc2ccccc2)cc1	0	-1	0	0	2
O=C(CSc1ncnc2sc(-c3ccccc3)cc12)NC1CCS(=O)(=O)C1 (stereo not given)	0	1	43*	0	-1
Cc1ccc(NC(=O)CN(C)C(=O)c2ccc(NC(=O)CC3SC(N4CCCC4)=NC3=O)cc2)cc1 (stereo not given)	1	-2	44*	-6	-2
CC(C)NC(=O)Nc1ccc2c(c1)CC(=O)N([C@@H](C)CO)C[C@@H](C)[C@H](CN(C)C(=O)NC1CCCCC1)O2	2	-1	.	-5[16.7 µM]	6
Cc1cc(C)n(-c2ccc(C(=O)Nc3ccccn3)cc2)n1	.	.	.	-76	.
C[C@H](CO)N1C[C@H](C)[C@H](CN(C)C(=O)NC2CCCCC2)Oc2ccc(NC(=O)Cc3ccccc3)cc2C1=O	-10	1	0	6[16.7 µM]	4
COc1ccc(NC(=S)Nc2cc(C(F)(F)F)ccc2F)cc1	.	-2	44*	-12	-2
COc1ccccc1NC(=O)/C(=C\c1cccnc1)NC(=O)c1ccccc1	.	2	0	-1	1
C[C@@H]1CN([C@H](C)CO)C(=O)c2cccc(NC(=O)c3ccc(-c4nccs4)cc3)c2O[C@H]1CN(C)Cc1ccc(Oc2ccccc2)cc1	75*	3	0	.	0
CC(=O)N1CCN=C1SCc1ccc(Br)cc1	.	3	0	-22	-3
